mABHD4 FP = inhibits mouse alpha/beta hydrolase domain 4 | 370,000 tested, 0.54% active | purified mABHD4, FP-Rh probe fluorescence polarization | Q8VD66 | AID 720543 | inhibition, % at 8.92 µM;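 active means inhibition exceeding the mean over every tested compound plus 3 SD, cut at about 30% in these data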;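 further: 0% = plate median of compound wells and 100% = S159A mutant with DMSO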
Target sequence (Q8VD66 whole entry, looked up, the tested form may be a part): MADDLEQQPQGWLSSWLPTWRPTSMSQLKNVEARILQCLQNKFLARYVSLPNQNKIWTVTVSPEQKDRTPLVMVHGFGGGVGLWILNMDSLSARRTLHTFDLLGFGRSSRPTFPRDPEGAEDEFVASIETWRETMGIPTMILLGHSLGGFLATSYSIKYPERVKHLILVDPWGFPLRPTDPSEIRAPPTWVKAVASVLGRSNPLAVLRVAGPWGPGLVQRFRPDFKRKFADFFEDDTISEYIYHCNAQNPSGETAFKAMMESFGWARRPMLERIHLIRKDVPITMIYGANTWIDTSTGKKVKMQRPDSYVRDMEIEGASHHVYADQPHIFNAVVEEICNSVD
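Test system: mouse ABHD4 enzyme, wild type. Reagent: FP-Rh fluorescent activity-based probe, added after compound pre-incubation. Timing: pre-incubation 45 min, probe exposure 60 min, at 25 °C. Technique: FP readout, ex 525 nm / em 598 nm. Benchmarks: high control S159A mutant with DMSO, low control median of compound wells.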
LEDGF integ inh = blocks HIV-1 LEDGF/p75-dependent DNA integration | 370,000 tested, 0.64% active | TR-FRET IN-LEDGF/p75 DNA integration, Eu/Cy5 | inhibition, % at 3.7 µM | AID 743269;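 active means inhibition above the screen-wide mean plus 3 SD, cut at about 13% in these data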;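 further: signal is the Cy5 over europium emission ratio at 671 and 618 nm; 0% = plate median of compound wells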
TDP2 absorb = blocks human TDP2 phosphodiesterase activity; 370,000 tested, 0.34% active; O95551; recombinant TDP2, T5PNP hydrolysis, p-nitrophenol absorbance 415 nm; inhibition, % at 12.8 µM;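 active means inhibition above the mean of all tested compounds plus 3 SD, set per campaign, cut at about 25% in these data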;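 further: 0% = DMSO with enzyme and 100% = buffer with substrate but no TDP2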
Target sequence (O95551 whole entry, looked up): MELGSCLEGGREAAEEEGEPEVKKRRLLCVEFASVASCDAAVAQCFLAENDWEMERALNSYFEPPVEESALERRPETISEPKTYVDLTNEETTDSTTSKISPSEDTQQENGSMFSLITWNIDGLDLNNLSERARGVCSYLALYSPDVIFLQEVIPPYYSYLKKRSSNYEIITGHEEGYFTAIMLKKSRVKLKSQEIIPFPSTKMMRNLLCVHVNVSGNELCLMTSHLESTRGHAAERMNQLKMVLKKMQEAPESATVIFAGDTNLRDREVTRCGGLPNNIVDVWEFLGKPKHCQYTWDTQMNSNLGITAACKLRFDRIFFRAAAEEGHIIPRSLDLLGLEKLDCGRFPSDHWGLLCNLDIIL
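Read-out basis: percent inhibition. System: recombinant human TDP2. Buffer or medium: Mg2+-containing Tris-HCl buffer, pH 7.5. Repeats: single replicate. Timing: reaction 2 h, 37 °C. Benchmarks: high control without enzyme, low control DMSO plus TDP2. Probe or stimulus: 5 mM T5PNP. Doses: 12.8 µM only. Measured by: epi absorbance of p-nitrophenol freed from T5PNP by hydrolysis.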
TCR-CD3 inh = human TCR-CD3 binding inhibition; TAMRA-labeled TCR probe fluorescence, biochemical; inhibition, % at 9.4 µM; 360,000 tested, 0.37% active;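 further: recombinant mutant TCR 2C K166C tagged with TAMRA read by polarization; 0% = receptor in buffer alone and 100% = receptor with positive control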
HTRA1 inhibitor = HTRA1 (human) protease inhibition | Q92743 | recombinant HTRA1, FP-rhodamine activity-based probe, fluorescence polarization | inhibition, % at 5.96 µM | 340,000 tested, 0.5% active | AID 504803; in the data active means inhibition above about 36%;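 further: 0% = enzyme with DMSO and 100% = wells lacking enzyme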
SIAE primary = human SIAE inhibition, primary screen; SIAE FP-Rh probe binding, fluorescence polarization; inhibition, % at 9.66 µM; Q9HAT2; 370,000 tested, 0.69% active; AID 1053197;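 active means inhibition above a cutoff: mean of compounds within the control limits plus 3 SD of those, cut at about 17% in these data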;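 further: 0% = plate median of compound wells and 100% = probe without SIAE protein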
BSA TAMRA ctr = counter-screen for TCR-CD3 interaction inhibitors: BSA probe | shares compounds with TCR-CD3 inh | TAMRA-labeled BSA probe fluorescence counterscreen | inhibition, % at 9.4 µM | 1,200 tested, 10% active | AID 652035; in the data active means inhibition above about 23%;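 further: 0% = buffer low control and 100% = reference high control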
TCR-CD3 conf = confirmation of human TCR-CD3 interaction inhibitors; AID 652036; shares compounds with TCR-CD3 inh; inhibition, % at 9.4 µM; 1,200 tested, 48% active; TAMRA-labeled TCR probe fluorescence binding assay
Active calls of the source: *; . = no result given. Sampled rows, rich in hits. Any-hit rate of the full collection: about 2.2%. Unless noted, no stated cut-off is given here; in the data, active means inhibition above about 19%; inactive means the rest.

SMILES | mABHD4 FP | LEDGF integ inh | TDP2 absorb | TCR-CD3 inh | HTRA1 inhibitor | SIAE primary | BSA TAMRA ctr | TCR-CD3 conf
CC(C)(C)N(Cc1cn(Cc2ccccc2)nn1)S(=O)(=O)c1ccccc1Br | -12 | 6 | -17 | . | . | -5 | . | .
CN(CCOC(=O)CC1C=CCC1)C1CN(Cc2cn(Cc3ccccc3Cl)nn2)S(=O)(=O)C1 (configuration not stated) | -2 | -1 | 2 | . | . | -4 | . | .
COC(=O)c1ccc(NC(=S)N2CCN(Cc3ccccc3OC)CC2)cc1 | -12 | -2 | -6 | -9 | -11 | -14 | . | .
CC(C)Cc1nc2sc3c(=O)[nH]cnc3c2c2c1CCCC2 | 6 | -2 | -2 | 20* | -5 | 2 | 5 | 7
CC(C)=CCC/C(C)=C/CNCC(=O)N1c2ccccc2[C@]2(C)C[C@@H]3C(=O)N(C/C=C(\C)CCC=C(C)C)CC(=O)N3[C@H]12 | 7 | -2 | 1 | . | . | 6 | . | .
COc1ccc(NC(=O)CN(C)C(=O)/C=C/c2cn(-c3ccccc3)nc2-c2ccc(C)cc2)cc1 | -40 | 5 | -16 | 32* | -114 | -72 | 2 | 6
CCCCn1nnnc1SCC(=O)N1CCCC1 | 7 | -3 | -16 | 21* | -7 | 5 | 4 | 3
CCCCCCCCN1CCS(=O)(=O)N(Cc2ccc(F)cc2)C(C(=O)OC)C1 (configuration not stated) | 2 | 2 | -7 | . | . | 6 | . | .
S=c1[nH]nc(-c2cc(-c3ccccn3)nc3ccccc23)o1 | 2 | -7 | 3 | 33* | 2 | -5 | -3 | 7
COc1ccccc1NC(=O)NNC(=O)c1ccc2ccccc2c1O | 11 | -2 | 6 | 36* | 12 | 7 | -12 | 25*
COC(=O)[C@]12C[C@H](CC(=O)NCc3cccc4ccccc34)C(=O)N(CCC3=CCCCC3)C1=C[C@H](COCc1ccccc1)O[C@@H]2C | 5 | 0 | 11 | -6 | . | -2 | . | .
Cc1ccc(C)c(NC(=O)NNC(=O)c2cc3ccccc3cc2O)c1 | -6 | 7 | -13 | 22* | 32 | 6 | -8 | 18
CC(=O)N1CCc2cc(Br)c(S(=O)(=O)CCC(=O)N3CCN(c4ccccn4)CC3)cc21 | 13 | -1 | 1 | . | . | 3 | . | .
C/C(=N\NC(=O)c1ccccc1O)C1CC1 | 4 | 1 | -2 | 25* | 13 | 0 | 41* | 23*
O=C(CCCN1C(=O)/C(=C\c2cccs2)SC1=S)Nc1ccc(O)cc1C(=O)O | 3 | 6 | -12 | 13 | 1 | -3 | . | .
C=CCOc1c(Cl)cc(CNCCC)cc1Cl | 6 | 2 | -12 | -4 | -3 | 1 | . | .
CCCCNS(=O)(=O)CC1NCc2cc(F)ccc21 (configuration not stated) | -5 | 4 | -7 | . | . | -4 | . | .
COc1ccc(NS(=O)(=O)c2ccc(OC)c(OC)c2)cc1OC | -2 | 0 | -3 | -5 | 6 | -1 | . | .
Cc1nc2nc(C)c(NS(=O)(=O)c3cccs3)c(=O)n2[nH]1 | 1 | 2 | 6 | 2 | 2 | 2 | . | .
CCc1n[nH]c(=S)n1/N=C/c1cc(OC)cc([N+](=O)[O-])c1O | 21 | -4 | 8 | 44* | 18 | 8 | -14 | 44*
CC(C)C(=O)Nc1ccc(C(=O)NNC(=S)NC(=O)c2ccccc2[N+](=O)[O-])cc1 | 3 | 0 | -9 | 26* | 6 | 4 | -1 | 33*
CC(C)N(C[C@@H]1CSCCS(=O)(=O)N1)C1CCCCC1 | 5 | 1 | 4 | 5 | . | 2 | . | .
Cc1ccc(C)c(N(CC(=O)Nc2ccc(-c3nc4ccc(C)cc4s3)cc2)S(C)(=O)=O)c1 | -4 | -1 | 6 | 20* | -51 | -5 | 9 | 15
O=C(NNC(=S)NC(=O)c1cccc([N+](=O)[O-])c1)c1ccc(Br)cc1 | 2 | 3 | -12 | 20* | 5 | 2 | -7 | 17
O=C(c1cc2nc(-c3ccco3)cc(C(F)(F)F)n2n1)N1CCCCCC1 | 5 | -1 | -3 | 1 | -4 | -1 | . | .
SMILES | mABHD4 FP | LEDGF integ inh | TDP2 absorb | TCR-CD3 inh | HTRA1 inhibitor | SIAE primary | BSA TAMRA ctr | TCR-CD3 conf
COc1ccc(NC(=O)NNC(=O)c2ccc3ccccc3c2O)cc1OC | 9 | -5 | -11 | 51* | -1 | 16 | -7 | 46*
CCCOc1ccc(C(=O)NNC(=S)NC(=O)c2ccco2)cc1 | 5 | 0 | 4 | 20* | 10 | 2 | -13 | 14
COc1ncnc2c1NC1=C(S2)C(=NCCC(=O)O)CC(C)(C)C1 | 12 | 1 | 5 | 29* | 15 | -5 | 53* | 41*
Nc1nonc1C(=O)N/N=C/c1cc(Br)ccc1O | 15 | -3 | -9 | 23* | . | -2 | -8 | 20*
Cc1cc(C(=O)N/N=C/c2ccc([N+](=O)[O-])s2)n[nH]1 | 9 | -1 | 3 | -6 | 7 | 2 | . | .
CCc1c(-c2cccc(Br)c2)ncn1CCc1ccccc1OC | 2 | 1 | 9 | 4 | . | 11 | . | .
O=C1C(=Cc2cn(-c3ccccc3)nc2-c2ccc(OCc3ccccc3)cc2)SC(=S)N1CCS(=O)(=O)O | -106 | 1 | -2 | 26* | . | -97 | 1 | 19*
O=C(NNC(=S)NC(=O)c1cccc([N+](=O)[O-])c1)c1ccc(O)cc1 | 10 | -2 | -14 | 20* | 13 | -1 | -2 | 34*
COc1ccc(Sc2ccccc2CN(C)C)cc1OC | -2 | 3 | -3 | 10 | 4 | 3 | . | .
O=C(NNC(=O)c1cc2ccccc2cc1O)c1cccs1 | 10 | -10 | -10 | 17 | 14 | 0 | . | .
COc1ccccc1N1CCN(C2CCCN(Cc3c(F)cccc3F)C2)CC1 (configuration not stated) | -6 | -1 | 0 | -5 | 1 | -1 | . | .
CCN(CC)S(=O)(=O)c1cccc(NC(=O)Nc2cccc(C(F)(F)F)c2)c1 | -132 | 0 | -5 | 24* | -125 | -215 | 15 | 26*
Cn1c(=O)c(C(=O)NNC(=O)c2cccc(Cl)c2)c(O)c2ccccc21 | 1 | -2 | -14 | 22* | 0 | 2 | -4 | 15
O=C(O)c1ccccc1N/N=C/C1=C(N2CCOCC2)C(=C\c2ccccc2)/CC1 | 29 | 10 | 5 | 20* | 12 | 8 | -10 | -2
c1cc2c3c(cccc3c1)C(N1CCCCCC1)=N2 | -5 | 3 | -6 | -7 | 2 | 2 | . | .
COC(=O)c1sccc1NC(=O)Nc1ccc(Cl)c(Cl)c1 | -23 | -2 | -2 | 34* | -14 | -23 | 3 | 7
O=S(=O)(c1ccc(C(F)(F)F)cc1)N1CCCc2nc(-c3ccc(F)cc3)ccc21 | 0 | 0 | 4 | 0 | . | 5 | . | .

From PubChem
